From PMC4894821 (ACS chemical biology, 2015)
Values belong to the molecule of their own block, whether it stands above or below them.

Legend:
[1] = target: T1, OGG1 (Homo sapiens, UniProt O15527); assay: OGG1 AP lyase activity on AP site-containing substrate; type: biochemical; conditions: 10 μM compound, compared with no inhibitor control
Procedure, shortened: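 AP-site substrate made by treating U-containing duplex with Udg, 37 °C, 2 h. OGG1 (62.5 nM stock) mixed with 10 μM compound or buffer, then substrate (50 nM stock) added. Incubated 30 min at 37 °C, quenched with formamide, resolved on 15% polyacrylamide/8 M urea gel. Percent cleavage vs no-inhibitor control; three independent experiments.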

[2] = target: T2, Human NTH1 (Homo sapiens, UniProt P78549); assay: Fluorescence-based NTH1 activity assay; type: biochemical; conditions: read-out: NTH1 % activity with 50 μM inhibitor
T2 sequence (P78549 23-304): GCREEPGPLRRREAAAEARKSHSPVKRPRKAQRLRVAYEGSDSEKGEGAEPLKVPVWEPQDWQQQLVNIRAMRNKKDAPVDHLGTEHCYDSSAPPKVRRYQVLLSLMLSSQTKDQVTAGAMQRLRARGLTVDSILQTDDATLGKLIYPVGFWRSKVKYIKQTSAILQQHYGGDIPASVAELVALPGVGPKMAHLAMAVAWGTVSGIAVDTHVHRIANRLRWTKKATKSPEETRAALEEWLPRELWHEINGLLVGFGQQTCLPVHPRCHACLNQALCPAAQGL

[3] = target: T1, OGG1; assay: Sodium cyanoborohydride trapping assay; type: biochemical; conditions: 10 μM inhibitor, 1 mM NaBH3CN
[4] = target: T1, OGG1; assay: Gel-based OGG1 cleavage assay; type: biochemical; conditions: eight concentrations up to 25 μM
[5] = target: Human NEIL1 (Homo sapiens, UniProt Q96FI4); assay: Fluorescence-based NEIL1 activity assay; type: biochemical; conditions: read-out: NEIL1 % activity with 50 μM inhibitor
Human NEIL1, sequence (Q96FI4 whole entry): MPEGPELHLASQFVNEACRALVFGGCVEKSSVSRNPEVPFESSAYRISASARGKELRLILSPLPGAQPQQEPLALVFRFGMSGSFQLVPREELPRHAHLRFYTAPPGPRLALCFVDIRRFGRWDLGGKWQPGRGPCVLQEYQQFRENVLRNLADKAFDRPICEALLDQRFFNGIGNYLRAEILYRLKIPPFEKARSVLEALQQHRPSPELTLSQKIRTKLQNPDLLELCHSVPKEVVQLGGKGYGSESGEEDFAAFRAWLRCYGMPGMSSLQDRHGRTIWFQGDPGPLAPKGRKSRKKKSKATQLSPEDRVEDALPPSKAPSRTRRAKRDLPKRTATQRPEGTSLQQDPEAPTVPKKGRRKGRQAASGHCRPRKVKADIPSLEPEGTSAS

[6] = system: AP-containing substrate; assay: Protection of AP-containing substrate against NaOH-mediated strand cleavage
[7] = target: T1, OGG1; assay: Gel shift assay; type: binding; conditions: 50 μM inhibitor or ATA, 4 °C
Procedure, shortened: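 EMSA on ice with precooled reagents. OGG1 (125 nM stock) pre-incubated 5–10 min with 50 μM inhibitor, ATA or buffer. Added 8-oxo-Gua, AP-site or U-containing fluorescent duplex (50 nM stock), held 5 min. Quenched with cold 30% glycerol; run on 8% native gel with 30% glycerol, 4 °C, 1 h, 75 V. Percent bound vs no-inhibitor control; three independent experiments.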

T1 sequence (O15527 whole entry): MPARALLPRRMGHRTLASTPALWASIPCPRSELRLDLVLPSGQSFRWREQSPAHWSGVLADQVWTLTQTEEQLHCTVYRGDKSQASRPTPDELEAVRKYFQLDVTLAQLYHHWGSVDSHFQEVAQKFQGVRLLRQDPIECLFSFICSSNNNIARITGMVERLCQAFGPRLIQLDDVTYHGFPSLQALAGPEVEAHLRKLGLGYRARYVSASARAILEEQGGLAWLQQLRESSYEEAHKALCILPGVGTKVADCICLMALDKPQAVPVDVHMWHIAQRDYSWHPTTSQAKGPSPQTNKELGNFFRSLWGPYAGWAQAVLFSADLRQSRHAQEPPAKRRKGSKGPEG

- OGG1-induced cleavage of an AP site (lyase activity) [1]: no effect
- activity at 50 µM [2]: 98%
- trapping of OGG1 on 8-oxo-Gua- and AP site-containing substrates (Schiff base formation) [3]: no effect
- inhibition of OGG1 (gel-based strand cleavage) [4]: no inhibition
- activity at 50 µM [5]: 80.6%
SMILES: NNC(=O)c1ccncc1 [Isoniazid (INH), isoniazid]

SMILES: NNc1nncc2ccccc12 [hydralazine]
- protection against NaOH-mediated (alkaline-induced) strand cleavage [6]: 63%

SMILES: O=C(O)C1=CC(=C(c2ccc(O)c(C(=O)O)c2)c2ccc(O)c(C(=O)O)c2)C=CC1=O [aurintricarboxylic acid (ATA), aurintricarboxylic acid]
- OGG1 binding to 8-oxo-Gua substrate [7]: abrogated

- OGG1-induced cleavage of an AP site (lyase activity) [1]: no effect
SMILES: Cc1cc(C(=O)NNCc2ccccc2)no1 [isocarboxazid (ICD), isocarboxazid]
